Here are results for 31 compounds from ChEMBL document CHEMBL1667850, “Indol-2-yl ethanones as novel indoleamine 2,3-dioxygenase (IDO) inhibitors” (Bioorg Med Chem, 2011).

The source made the active and inactive calls. The rule behind the calls is not given here.

In series [1] the target is T1, Indoleamine 2,3-dioxygenase 1 (Homo sapiens, UniProt P14902). Description: Inhibition of human IDO activity by spectrophotometry.
Target sequence in this assay (P14902 whole entry): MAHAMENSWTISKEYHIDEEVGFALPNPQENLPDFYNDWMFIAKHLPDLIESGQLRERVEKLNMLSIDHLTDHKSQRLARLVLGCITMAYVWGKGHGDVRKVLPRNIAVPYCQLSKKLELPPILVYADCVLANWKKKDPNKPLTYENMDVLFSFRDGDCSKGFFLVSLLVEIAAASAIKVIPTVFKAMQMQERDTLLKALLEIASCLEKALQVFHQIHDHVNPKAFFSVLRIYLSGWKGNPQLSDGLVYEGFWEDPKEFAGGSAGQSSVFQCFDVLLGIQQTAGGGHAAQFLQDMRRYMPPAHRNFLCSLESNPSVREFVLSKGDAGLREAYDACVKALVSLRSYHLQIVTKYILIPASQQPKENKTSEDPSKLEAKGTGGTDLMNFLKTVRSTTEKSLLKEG
Series [2] addresses Indoleamine 2,3-dioxygenase 1 (Mus musculus) (UniProt P28776). Description: Inhibition of mouse IDO expressed in mouse P815B cells assessed as tryptophan degradation at 20 uM. The series is classed as cell-based. The method, boiled down:
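2×10^5 cells per well incubated overnight at 37 °C in HBSS with 80 μM L-Trp and 20 μM compound. Supernatant was acetonitrile-precipitated and analysed by HPLC for Trp (280 nm) and kynurenine (360 nm). Percent inhibition of Trp degradation and kynurenine production was calculated relative to maximal activity.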

For series [3], the target named is T1, Indoleamine 2,3-dioxygenase 1. Description: Inhibition of human IDO activity at 100 uM by spectrophotometry. An outline of the steps:
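Recombinant N-His-tagged human IDO (Ala2–Gly403), expressed in E. coli BL21 AI and Ni-IMAC purified, 0.375 μg per well. Reaction in 50 mM phosphate pH 6.5 with 5 μM methylene blue, 40 mM ascorbate and 100 μM L-Trp, 60 min at room temperature. Stopped with 1 mM H2O2; change in OD320 read against a pre-enzyme baseline.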
Target sequence in this assay (P14902 whole entry, looked up): as the sequence (P14902 whole entry) above

A short description of series [4]: Cytotoxicity against mouse P815B cells at 20 uM by MTT assay. The series is classed as cell-based. The method, boiled down: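 MTT viability on the cells left in wells after the 20 μM overnight IDO assay in HBSS at 37 °C. Culture medium (Iscove, 10% FCS, amino acids) and MTT were added for 3–4 h at 37 °C. Formazan was dissolved in SDS/DMF overnight at 37 °C and read at 570/650 nm.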

Series [5] addresses T1, Indoleamine 2,3-dioxygenase 1. The series can be described thus: Inhibition of IDO.
Target sequence in this assay (P14902 whole entry): as above

Indoleamine 2,3-dioxygenase 1 (Mus musculus), sequence (P28776 whole entry, looked up): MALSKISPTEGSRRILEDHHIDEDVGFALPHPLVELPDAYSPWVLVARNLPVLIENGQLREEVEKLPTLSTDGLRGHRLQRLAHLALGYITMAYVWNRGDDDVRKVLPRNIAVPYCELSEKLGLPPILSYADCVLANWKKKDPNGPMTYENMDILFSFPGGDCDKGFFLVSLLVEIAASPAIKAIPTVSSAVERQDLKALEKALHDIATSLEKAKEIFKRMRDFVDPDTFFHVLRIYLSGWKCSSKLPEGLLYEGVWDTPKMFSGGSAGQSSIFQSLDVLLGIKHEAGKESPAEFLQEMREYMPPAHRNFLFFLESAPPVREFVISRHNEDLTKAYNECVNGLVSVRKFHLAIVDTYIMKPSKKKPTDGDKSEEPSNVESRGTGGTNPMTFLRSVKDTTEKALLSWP

For `Cn1c(C(=O)Cc2cccnc2)cc2ccccc21`, the IC50 in series [1] (read-out: IC50) came out at 34 µM. Moreover, in series [2], the inhibition entry is “inactive”.

In the case of `COc1ccc2[nH]c(C(=O)Cc3cccnc3)cc2c1OCc1ccccc1`, the IC50 entry in series [1] was “Not Active”. Besides, the inhibition entry in series [2] is “inactive”.

As to `O=C(Cc1cccnc1)c1cc2cc(-c3ccccc3)ccc2[nH]1`, in series [1] (read-out: IC50), the IC50 came to 96 µM. The inhibition entry in series [2] was “inactive”.

On to `Cc1ccc2[nH]c(C(=O)Cc3cccnc3)cc2c1`, for which the IC50 in series [1] (read-out: IC50) was found to be 87 µM. Moreover, the inhibition in series [2] came out at 21%.

In the case of `O/N=C(/Cc1cccnc1)c1cc2ccccc2[nH]1`, the figures for the inhibition in series [3] and in series [2] were 19.4% and 25%, respectively.

Regarding `O=C(Cc1cccnc1)c1cc2cc(Br)ccc2[nH]1`, in series [1] (read-out: IC50), the IC50 came to 18 µM. In series [2], the inhibition entry is “inactive”.

In the case of `O=C(Nc1cccnc1)c1cc2ccccc2[nH]1`, the IC50 in series [1] (read-out: IC50) came to 94 µM. For the same compound, the inhibition entry in series [2] is “inactive”.

On to `O=C(Cc1cccnc1)c1cc2cc(O)ccc2[nH]1`, for which the IC50 in series [1] (read-out: IC50) stood at 37 µM. For the same compound, in series [2], the inhibition entry was “inactive”.

With `O=C(Cc1cccnc1)c1cc2cc(OC(F)(F)F)ccc2[nH]1`, the IC50 in series [1] (read-out: IC50) is 13.1 µM. Also, in series [2], the inhibition is 12%.

For `O=C(Cc1cccnc1)c1cc2cc(Cl)ccc2[nH]1`, the IC50 in series [1] (read-out: IC50) is 24.6 µM. Also, the inhibition in series [2] turned out to be 24%.

As to `O=C(Cc1cccnc1)c1cc2c(Cl)cc(Cl)cc2[nH]1`, the concentration for half-maximal inhibition (IC50) in series [1] (read-out: IC50) was found to be 139 µM. For the same compound, in series [2], the inhibition result was “inactive”.

For the compound `O=C(Cc1cccnc1)c1cc2c(O)cccc2[nH]1`, the IC50 in series [1] (read-out: IC50) amounted to 83 µM. Moreover, the inhibition entry in series [2] is “inactive”.

As to `c1cncc(CCc2cc3ccccc3[nH]2)c1`, the IC50 result in series [1] was “Not Active”. Besides, the inhibition entry in series [2] is “inactive”.

Consider `O=C(Cc1cnccn1)c1cc2ccccc2[nH]1`, for which, in series [1] (read-out: IC50), the IC50 was found to be 26.2 µM. The inhibition entry in series [2] was “inactive”.

For `COc1cc(OC)c2cc(C(=O)Cc3cccnc3)[nH]c2c1`, the IC50 in series [1] (read-out: IC50) came out at 45 µM. For the same compound, the Activity entry in series [4] is “Toxic”.

`OC(Cc1cccnc1)c1cc2ccccc2[nH]1` (stereo not given): the IC50 result in series [1] is recorded as “Not Active”. Further, in series [2], the inhibition result is “inactive”.

`O=C(Cc1cccnc1)c1cc2ccc(F)cc2[nH]1`: in series [1] (read-out: IC50), the IC50 was 43 µM. The inhibition entry in series [2] was “inactive”.

For `COc1cccc2cc(C(=O)Cc3cccnc3)[nH]c12`, the IC50 in series [1] (read-out: IC50) worked out at 82 µM. For the same compound, in series [2], the inhibition was 6%.

Compound `c1ccc2c(c1)[nH]c1cnccc12` [NORHARMANE] returned a Ki in series [5] of 120 µM.

Consider `COc1ccc2[nH]c(C(=O)Cc3cccnc3)cc2c1O`, for which, in series [1] (read-out: IC50), the IC50 came out at 63 µM. For the same compound, the inhibition in series [2] was determined as 11%.

As to `O=C(Cc1ccccn1)c1cc2ccccc2[nH]1`, in series [1] (read-out: IC50), the IC50 was determined as 37 µM. Also, the inhibition in series [2] was 10%.

`COc1ccc2[nH]c(C(=O)Cc3cccnc3)cc2c1`: the IC50 in series [1] (read-out: IC50) is 49 µM.

Turning to `O=C(Cc1ccncc1)c1cc2ccccc2[nH]1`, the IC50 result in series [1] was “Not Active”. Further, in series [2], the inhibition result is “inactive”.

Take `O=C(Cc1cccnc1)c1cc2c(F)cccc2[nH]1`: the IC50 in series [1] (read-out: IC50) worked out at 153 µM. Further, the inhibition in series [2] worked out at 12%.

Consider `O=C(Cc1cccnc1)c1cc2ccccc2[nH]1`, for which, in series [1] (read-out: IC50), the IC50 was determined as 65 µM. The inhibition in series [2] worked out at 13%.

With `CC(C(=O)c1cc2ccccc2[nH]1)c1cccnc1` (stereo not given), the IC50 in series [1] (read-out: IC50) is 141 µM. Also, in series [2], the inhibition entry was “inactive”.

For the compound `O=C(Cc1cccnc1)c1cc2cc([N+](=O)[O-])ccc2[nH]1`, the IC50 entry in series [1] is on record as “Not Active”. The inhibition entry in series [2] is “inactive”.

As for `O=C(Cc1cccnc1)c1[nH]c2ccccc2c1Br`, in series [1], the IC50 result is listed as “Not Active”. Besides, the inhibition entry in series [2] was “inactive”.

As for `O=C(Cc1cccnc1)c1cc2cc(F)ccc2[nH]1`, the IC50 in series [1] (read-out: IC50) turned out to be 36 µM. Also, in series [2], the inhibition is 24%.

Regarding `COc1cccc2[nH]c(C(=O)Cc3cccnc3)cc12`, the IC50 in series [1] (read-out: IC50) was determined as 58 µM. For the same compound, in series [2], the inhibition result is “inactive”.

On to `O=C(Cc1ccccc1)c1cc2ccccc2[nH]1`, for which the IC50 in series [1] (read-out: IC50) is 29 µM. Besides, the inhibition entry in series [2] was “inactive”.

A word on the IC50: it is the midpoint of a concentration-inhibition curve. As usually defined, the inhibition is the share of the control response that was lost under treatment. For orientation: Ki means a measure of affinity in units of concentration, obtained from inhibition or displacement. A high value points to a looser hold on the target.
